How the values were obtained:
[1] = system: Human immunodeficiency virus 1; assay: Antiviral activity against HIV1 3B infected human MT4 cells assessed as drug level required for 95% inhibition in the presence of 50% normal human serum; format: functional
Outline: (§1)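 Spread assay: MT-4 human T-lymphoid cells in RPMI 1640 with either 10% FBS or 50% NHS; CIC95 taken as the concentration blocking >95% of virus spread. Wild-type virus H9IIIB or R8 as stated per line. Geometric mean of at least two determinations, individual values within 25% of the mean.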

[2] = Inhibition of HIV1 reverse transcriptase K103 mutant
[3] = system: Human immunodeficiency virus 1; assay: Antiviral activity against HIV1 3B infected human MT4 cells assessed as drug level required for 95% inhibition in the presence of 10% fetal bovine serum; format: functional; outline: as §1
Rattus norvegicus [4] = assay: Hepatic clearance in Sprague-Dawley rat at 10 mg/kg, po and 2 mg/kg, iv; format: ADME, organism-based, Liver; conditions: in vivo
[5] = system: Human immunodeficiency virus 1; assay: Antiviral activity against HIV1 carrying reverse transcriptase G190A mutant infected human MT4 cells by phenoscreen assay in the presence of 40 percent normal human serum; conditions: Human immunodeficiency virus 1, MT4
[6] = system: Human immunodeficiency virus 1; assay: Antiviral activity against HIV1 carrying reverse transcriptase Y188L mutant infected human MT4 cells by phenoscreen assay in the presence of 40 percent normal human serum; format: functional, organism-based; conditions: Human immunodeficiency virus 1, MT4
Outline: (§2)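 Phenotypic recombinant-virus assay (Phenoscreen, Monogram Bioscience), run with 40% normal human serum present. IC50 is the compound concentration in cell culture that inhibits viral replication by 50%.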

[7] = system: Human immunodeficiency virus 1; assay: Antiviral activity against HIV1 carrying reverse transcriptase […]/G190A mutant infected human MT4 cells in the presence of 40 percent normal human serum; format: functional; outline: as §2
[8] = system: Human immunodeficiency virus 1; assay: Antiviral activity against HIV1 infected human MT4 cells by phenoscreen assay in the presence of 40 percent normal human serum; format: functional, organism-based; conditions: Human immunodeficiency virus 1, MT4
[9] = system: Human immunodeficiency virus 1; assay: Ratio of IC50 for HIV1 carrying reverse transcriptase Y181C mutant to IC50 for wild type HIV1 in the presence of 40% normal human serum; format: functional
[10] = Oral bioavailability in Beagle dog at 1 mg/kg; format: ADME, organism-based, Canis lupus familiaris; conditions: in vivo
Outline: (§3)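 Beagle dogs (n = 2) dosed singly, po 1 mg/kg and iv 0.5 mg/kg; iv cassette co-administered with other analogues at 0.125 mg/kg. Interanimal variability below 20%.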

[11] = system: Human immunodeficiency virus 1; assay: Antiviral activity against HIV1 carrying reverse transcriptase K103N/G190A mutant infected human MT4 cells by phenoscreen assay in the presence of 40 percent normal human serum; format: functional, organism-based; conditions: Human immunodeficiency virus 1, MT4; outline: as §2
[12] = system: Human immunodeficiency virus 1; assay: Antiviral activity against HIV1 carrying reverse transcriptase V106A/G190A/F227L mutant infected human MT4 cells by phenoscreen assay in the presence of 40 percent normal human serum; format: functional, organism-based; conditions: Human immunodeficiency virus 1, MT4; outline: as §2
[13] = system: Human immunodeficiency virus 1; assay: Antiviral activity against HIV1 carrying reverse transcriptase K103N mutant infected human MT4 cells by phenoscreen assay in the presence of 40 percent normal human serum; format: functional, organism-based; conditions: Human immunodeficiency virus 1, MT4; outline: as §2
[14] = system: Human immunodeficiency virus 1; assay: Ratio of IC50 for HIV1 carrying reverse transcriptase K103N/Y181C mutant to IC50 for wild type HIV1 in the presence of 40% normal human serum; format: functional
[15] = Activity of CYP3A4 in rat bile assessed as oxidation of tetrahydroquinoline ring; format: ADME
[16] = Activity of CYP3A4 in rat plasma assessed as oxidation of tetrahydroquinoline ring; format: ADME, cell-free
[17] = system: Human immunodeficiency virus 1; assay: Antiviral activity against HIV1 carrying reverse transcriptase K103N/Y181C mutant infected human MT4 cells by phenoscreen assay in the presence of 40 percent normal human serum; format: functional, organism-based; conditions: Human immunodeficiency virus 1, MT4; outline: as §2
[18] = system: Human immunodeficiency virus 1; assay: Ratio of IC50 for HIV1 carrying reverse transcriptase K103N mutant to IC50 for wild type HIV1 in the presence of 40% normal human serum; format: functional
[19] = system: Human immunodeficiency virus 1; assay: Ratio of IC50 for HIV1 carrying reverse transcriptase V106A/G190A/F227L mutant to IC50 for wild type HIV1 in the presence of 40% normal human serum; format: functional
[20] = system: Human immunodeficiency virus 1; assay: Antiviral activity against HIV1 R8 infected human MT4 cells assessed as drug level required for 95% inhibition in the presence of 50% normal human serum; format: functional; outline: as §1
[21] = system: Human immunodeficiency virus 1; assay: Ratio of IC50 for HIV1 carrying reverse transcriptase […]/G190A mutant to IC50 for wild type HIV1 in the presence of 40% normal human serum; format: functional
[22] = system: Human immunodeficiency virus 1; assay: Ratio of IC50 for HIV1 carrying reverse transcriptase G190A mutant to IC50 for wild type HIV1 in the presence of 40% normal human serum; format: functional
[23] = Volume of distribution in Beagle dog at 1 mg/kg, po and 0.5 mg/kg, iv; format: ADME, organism-based, Canis lupus familiaris; conditions: in vivo, read-out: Vdss; outline: as §3
[24] = system: Human immunodeficiency virus 1; assay: Ratio of IC50 for HIV1 carrying reverse transcriptase Y181C/G190A mutant to IC50 for wild type HIV1 in the presence of 40% normal human serum; format: functional
[25] = Activity of CYP3A4 in rat liver microsomes assessed as oxidation of tetrahydroquinoline ring; format: ADME, Microsome
[26] = system: Human immunodeficiency virus 1; assay: Ratio of IC50 for HIV1 carrying reverse transcriptase […]/ Y181C/G190A mutant to IC50 for wild type HIV1 in the presence of 40% normal human serum; format: functional
[27] = Activity of CYP3A4 in rat hepatocytes assessed as oxidation of tetrahydroquinoline ring; format: ADME, cell-based, Hepatocyte
[28] = system: Human immunodeficiency virus 1; assay: Antiviral activity against HIV1 carrying reverse transcriptase K101E/G190A mutant infected human MT4 cells by phenoscreen assay in the presence of 40 percent normal human serum; conditions: Human immunodeficiency virus 1, MT4
[29] = system: Human immunodeficiency virus 1; assay: Antiviral activity against HIV1 carrying reverse transcriptase K103N/ Y181C/G190A mutant infected human MT4 cells by phenoscreen assay in the presence of 40 percent normal human serum; format: functional, organism-based; conditions: Human immunodeficiency virus 1, MT4; outline: as §2
[30] = system: Human immunodeficiency virus 1; assay: Ratio of IC50 for HIV1 carrying reverse transcriptase […] mutant to IC50 for wild type HIV1 in the presence of 40% normal human serum; format: functional
[31] = system: Human immunodeficiency virus 1; assay: Antiviral activity against HIV1 carrying reverse transcriptase Y181C/G190A mutant infected human MT4 cells by phenoscreen assay in the presence of 40 percent normal human serum; format: functional, organism-based; conditions: Human immunodeficiency virus 1, MT4; outline: as §2
[32] = system: Human immunodeficiency virus 1; assay: Antiviral activity against HIV1 carrying reverse transcriptase G190S mutant infected human MT4 cells by phenoscreen assay in the presence of 40 percent normal human serum; conditions: Human immunodeficiency virus 1, MT4
[33] = system: Human immunodeficiency virus 1; assay: Ratio of IC50 for HIV1 carrying reverse transcriptase K103N/G190A mutant to IC50 for wild type HIV1 in the presence of 40% normal human serum; format: functional
[34] = system: Human immunodeficiency virus 1; assay: Ratio of IC50 for HIV1 carrying reverse transcriptase K103N/V179E mutant to IC50 for wild type HIV1 in the presence of 40% normal human serum; format: functional
[35] = system: Human immunodeficiency virus 1; assay: Ratio of IC50 for HIV1 carrying reverse transcriptase G190S mutant to IC50 for wild type HIV1 in the presence of 40% normal human serum; format: functional
[36] = system: Human immunodeficiency virus 1; assay: Antiviral activity against HIV1 carrying reverse transcriptase Y181C mutant infected human MT4 cells by phenoscreen assay in the presence of 40 percent normal human serum; format: functional, organism-based; conditions: Human immunodeficiency virus 1, MT4; outline: as §2
[37] = system: Human immunodeficiency virus 1; assay: Antiviral activity against HIV1 R8 infected human MT4 cells assessed as drug level required for 95% inhibition in the presence of 10% fetal bovine serum; format: functional; outline: as §1
[38] = system: Human immunodeficiency virus 1; assay: Antiviral activity against HIV1 carrying reverse transcriptase K103N/V179E mutant infected human MT4 cells by phenoscreen assay in the presence of 40 percent normal human serum; format: functional, organism-based; conditions: Human immunodeficiency virus 1, MT4; outline: as §2
[39] = system: Human immunodeficiency virus 1; assay: Antiviral activity against HIV1 carrying reverse transcriptase K103N/P225H mutant infected human MT4 cells by phenoscreen assay in the presence of 40 percent normal human serum; format: functional, organism-based; conditions: Human immunodeficiency virus 1, MT4; outline: as §2
[40] = Half life in Beagle dog at 1 mg/kg, po and 0.5 mg/kg, iv; format: ADME, organism-based, Canis lupus familiaris; conditions: in vivo; outline: as §3
[41] = system: Human immunodeficiency virus 1; assay: Ratio of IC50 for HIV1 carrying reverse transcriptase K103N/P225H mutant to IC50 for wild type HIV1 in the presence of 40% normal human serum; format: functional
[42] = Half life in Sprague-Dawley rat at 10 mg/kg, po and 2 mg/kg, iv; format: ADME, organism-based; conditions: in vivo
[43] = system: Human immunodeficiency virus 1; assay: Antiviral activity against HIV1 carrying reverse transcriptase […] mutant infected human MT4 cells by phenoscreen assay in the presence of 40 percent normal human serum; format: functional, organism-based; conditions: Human immunodeficiency virus 1, MT4; outline: as §2
[44] = system: Human immunodeficiency virus 1; assay: Ratio of IC50 for HIV1 carrying reverse transcriptase Y188L mutant to IC50 for wild type HIV1 in the presence of 40% normal human serum; format: functional
[45] = system: Human immunodeficiency virus 1; assay: Antiviral activity against HIV1 carrying reverse transcriptase K101E/ Y181C/G190A mutant infected human MT4 cells by phenoscreen assay in the presence of 40 percent normal human serum; conditions: Human immunodeficiency virus 1, MT4
Rattus norvegicus [46] = assay: Hepatic clearance in rat at 10 mg/kg, po and 2 mg/kg, iv; conditions: in vivo
Canis familiaris = assay: Hepatic clearance in Beagle dog at 1 mg/kg, po and 0.5 mg/kg, iv; format: ADME, organism-based, Canis lupus familiaris, Liver; conditions: in vivo; outline: as §3

Compound: NS(=O)(=O)c1ccc(NC(=O)CSC(=O)N2CCCc3cccc(Cl)c32)c(Cl)c1
- ID95 [1]: 47 nM
- IC50 [2]: 4 nM
- ID95 [3]: 23 nM

Compound: NS(=O)(=O)c1ccc(NC(=O)CSC(=O)N2CCCc3cc(Cl)cc(Cl)c32)c(Cl)c1
- CL (Rattus norvegicus [4]): 109 mL/min/kg
- IC50 [5]: 12.1 nM
- IC50 [6]: > 1000 nM
- fold change (FC) [7]: 94.3
- IC50 [8]: 1.2 nM
- fold change (FC) [9]: 14
- bioavailability [10]: 30%
- IC50 [11]: 8.2 nM
- IC50 [12]: > 1000 nM
- IC50 [13]: 0.9 nM
- fold change (FC) [14]: 53.5
- Activity [15]: Active
- Activity [16]: Active
- IC50 [17]: 64.2 nM
- fold change (FC) [18]: 0.8
- fold change (FC) [19]: >833
- Activity [20]: 33 nM
- fold change (FC) [21]: 94.3
- fold change (FC) [22]: 10.1
- Vd [23]: 5 L/kg
- fold change (FC) [24]: 272.5
- ID95 [1]: 40 nM
- Activity [25]: Active
- fold change (FC) [26]: >833
- Activity [27]: Active
- IC50 [28]: 113 nM
- ID95 [3]: 13 nM
- IC50 [29]: > 1000 nM
- fold change (FC) [30]: 4.6
- IC50 [31]: 327 nM
- IC50 [32]: 61.9 nM
- fold change (FC) [33]: 6.8
- fold change (FC) [34]: 1.8
- fold change (FC) [35]: 51.6
- IC50 [36]: 16.8 nM
- Activity [37]: 18 nM
- IC50 [38]: 2.2 nM
- IC50 [39]: 3.2 nM
- half-life [40]: 294 min
- fold change (FC) [41]: 2.7
- half-life [42]: 24 min
- IC50 [43]: 5.5 nM
- fold change (FC) [44]: >833
- IC50 [45]: > 1000 nM

Compound: NS(=O)(=O)c1ccc(NC(=O)C2CC2C(=O)N2CCCc3cc(Cl)cc(Cl)c32)c(Cl)c1 (single isomer, unassigned; 16)
- Activity [1]: 304 nM
- IC50 [2]: 18 nM
- CL (Rattus norvegicus [46]): 22 mL/min/kg
- Activity [3]: 176 nM
- CL (Canis familiaris): 14 mL/min/kg
- half-life [40]: 78 min
- half-life [42]: 30 min

Compound: NS(=O)(=O)c1ccc(NC(=O)C2CC2C(=O)N2CCCc3cc(Cl)cc(Cl)c32)c(Cl)c1 (single isomer, unassigned; 17)
- Activity [1]: 922 nM
- IC50 [2]: 430 nM
- Activity [3]: 922 nM
